Each structure is given as a SMILES string. Activity calls are given as the source filed them. The rule behind the calls is not given here.

One test relates to Cladosporium cucumerinum. In words: Antifungal activity against Cladosporium cucumerinum CCMI 206 at 100 ug by bioautographic TLC bioassay. In kind it is functional, organism-based. In outline:
(§1)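 Bioautography on developed TLC plates against the fungus C. cucumerinum strain CCMI 206, obtained from the CCMI culture collection. Procedure followed Homans and Fuchs.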
For the compound `COc1cc2c(cc1OC)[C@@H]1Oc3cc4c(cc3[C@@H]1CO2)OCO4`, the outcome was Active.

In the case of `COc1cc2c(cc1C1COc3cc(O)ccc3C1=O)OCO2` (configuration not stated), the outcome was Active.

For `CC(C)=CCc1c(O)cc2occ(-c3ccc4c(c3)C=CC(C)(C)O4)c(=O)c2c1O`, the result was inactive.

As to `CC1(C)C=Cc2c(cc3occ(-c4ccc(O)cc4)c(=O)c3c2O)O1`, the result was inactive.

With `CC(C)=CCc1cc(-c2coc3cc(O)c(CC=C(C)C)c(O)c3c2=O)ccc1O`, the result was inactive.

As for `CC1(C)C=Cc2c(cc(O)c3c(=O)cc(-c4ccc(O)cc4)oc23)O1`, the outcome was inactive.

Consider `CC1(C)C=Cc2cc(-c3coc4cc5oc(C(C)(C)O)cc5c(O)c4c3=O)ccc2O1`, for which the outcome was inactive.

Regarding `COc1cc(O)c2c(=O)c(-c3ccc(O)c(CC=C(C)C)c3)coc2c1CC=C(C)C`, the outcome was Active.

For `CC1(C)C=Cc2cc(-c3coc4cc5c(c(O)c4c3=O)CC(C(C)(C)O)O5)ccc2O1` (configuration not stated), the outcome was inactive.

`CC1(C)C=Cc2c(ccc(-c3coc4cc(O)cc(O)c4c3=O)c2O)O1`: the outcome was Active.

A further test concerns Cladosporium cucumerinum. Kind of test: Induction of growth of Cladosporium cucumerinum CCMI 206 at 100 ug by bioautographic TLC bioassay. In kind it is functional, organism-based. The method, boiled down: as §1
Consider `COc1c(O)cc2c(c1OC)OC[C@H]1c3cc4c(cc3O[C@@H]21)OCO4`, for which the outcome was Active.

As to `COc1cc2c(cc1O)[C@@H]1Oc3cc4c(cc3[C@@H]1CO2)OCO4`, the result was Active.
